In ChEMBL document CHEMBL4138179, “Design, synthesis and cytotoxic activity of N-Modified oleanolic saponins bearing A glucosamine” (Eur J Med Chem, 2018):
pIC50: −log10 of the molar value.

Key:
[1] = Drug uptake in human HL60 cells at 15 uM for 15 hrs by DBCO-488 probe based fluorescence confocal microscopy; assay type: ADME, cell-based; settings: hl-60, 15 h
In short: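 HL-60 cells treated with azido-bearing compound (15 μM, 15 h); DMSO-diluted control. Cells fixed in 99% alcohol, permeabilized with 0.1% Triton X-100 in PBS for 15 min, then washed. Copper-free labeling with DBCO-488 (2 μM) plus 0.5 mg/mL BSA in PBS for 6 h. RedDot2 nuclear and CellBrite Blue membrane counterstains; imaged by confocal fluorescence microscopy.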

PC-3 = assay: Cytotoxicity against human PC3 cells assessed as cell growth inhibition after 48 hrs by MTT assay; assay type: functional, cell-based; settings: PC-3, 48 h
In short: (§1)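 Cells from ATCC; HL-60 grown in IMDM, PC-3 in RPMI 1640, HT29 in DMEM, each with 10% FBS and penicillin/streptomycin, 37 °C, 5% CO2. Cells incubated without or with compound at the indicated concentrations and times. Mitochondrial MTT reduction read at 570 nm on a plate reader. IC50 given as mean ± SD of at least three independent experiments.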

HT-29 = assay: Cytotoxicity against human HT-29 cells assessed as cell growth inhibition after 48 hrs by MTT assay; assay type: functional, cell-based; settings: HT-29, 48 h; in short: as §1
HL-60 [2] = assay: Cytotoxicity against human HL60 cells assessed as cell growth inhibition after 48 hrs by MTT assay; assay type: functional, cell-based; settings: HL-60, 48 h; in short: as §1
HL-60 [3] = assay: Induction of mitochondrial membrane depolarization in human HL60 cells after 24 hrs by JC-1 staining based flow cytometry; assay type: functional, cell-based
In short: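 HL-60 cells exposed to a range of compound concentrations under the MTT culture conditions, untreated control included. After 1 day, cells stained with JC-1 (final 2 μM) at 37 °C for 30 min, then harvested. Flow cytometry gives the percentage loss of mitochondrial membrane potential.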

| Drug uptake [1] | Compound | pIC50 (PC-3) | pIC50 (HT-29) | pIC50 (HL-60 [2]) | Activity (HL-60 [3]) |
| --- | --- | --- | --- | --- | --- |
| Active | CC1(C)CC[C@]2(C(=O)O)CC[C@]3(C)C(=CC[C@H]4C3(C)CC[C@H]3C(C)(C)[C@@H](O[C@@H]5O[C@H](CO)[C@@H](O)[C@H](O)[C@H]5NC(=O)CCc5cn(-c6cc7ccc(O)cc7oc6=O)nn5)CC[C@@]34C)[C@@H]2C1 (single isomer, unassigned) |  |  |  |  |
|  | CCCCCCC(=O)N[C@H]1[C@H](O[C@H]2CC[C@]3(C)[C@H]4CC=C5[C@@H]6CC(C)(C)CC[C@]6(C(=O)O)CC[C@@]5(C)[C@]4(C)CC[C@H]3C2(C)C)O[C@H](CO)[C@@H](O)[C@@H]1O | < 4.52 | < 4.52 | 5.55 | Dose-dependent effect |
